# Laboratory results published in PubChem BioAssay.
# Inconclusive results are not listed. Calls of active or inactive are those of the source.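 Rule for the calls, unless noted: active = growth inhibition above 25% in both replicates, a cutoff set 3 SD above the mean; inconclusive = above 25% in only one replicate; inactive = the rest.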
# What was measured:
# [1] = OD615 S. cerevisiae growth inhibition, permissive medium, pilot counter-assay, permissive growth control for S. cerevisiae lifespan shortening project (AID 705); conditions: OD615, 24 h, at 10 µM, active compounds read high
# How it was run: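 Timing: 24 h exposure, 30 °C / Material: Saccharomyces cerevisiae strain carrying genetically modified DeaD replicative-lifespan system / Signal: OD at 615 nm / Compound: 10 µM single dose, 0.25% DMSO / Medium: SC raffinose/galactose permissive medium / Evaluation: reduction in yeast growth (OD615)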
# [2] = Restrictive medium S. cerevisiae growth inhibition, OD615, pilot screen of yeast lifespan reduction project, restrictive growth control (AID 706;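 active = growth inhibition above a set limit, 3 SD over mean compound inhibition, in both replicates, cut at about 43% in these data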;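 note: modified DeaD lifespan yeast strain shifted to restrictive glucose medium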); conditions: OD615, 48 h, at 10 µM, active compounds read high
# How it was run: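 System: Engineered S. cerevisiae DeaD strain | Detection: OD615 | Buffer or medium: CSMM-D glucose medium | Doses: 10 µM compound, 0.25% DMSO | Timing: 4 h pre-growth plus 48 h compound exposure, 30 °C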
# [3] = viability gain of MRP-1-high H69AR cells under doxorubicin, pilot screen, MRP-1 activator project, CellTiter-Glo, duplicate (AID 807;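 active = viability increase at or above a cutoff of the median across tested compounds plus 3 SD, cut at about 8.5% in these data, passing the limit was not always enough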;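 note: compound pretreatment 18-22 h then 72 h combined with doxorubicin; 0% = doxorubicin alone and 100% = vehicle without doxorubicin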); conditions: H69AR viability with doxorubicin, CellTiter-Glo luminescence; at 10 µM; active compounds read high
# [4] = growth suppression of beta-catenin knockout HCT116, pilot screen, human colon tumor cells (AID 823;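 active = cell viability at or below a set limit in both duplicate runs, the limit being the all-compound median minus 4 SD, cut at about 23% in these data, passing the limit was not always enough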;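 note: 0% = wells killed by 20 µM Hyamine and 100% = untreated DMSO cell wells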); conditions: CellTiter-Glo, 60 h, at 10 µM, active compounds read low
# [5] = growth suppression of PTEN-deleted HCT116, pilot screen, cell-based, HCT116 clonal line, CellTiter-Glo (AID 824;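 active = viability at or below 27.92% in each of two runs, the all-compound median minus 4 SD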;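 note: 0% = 20 µM Hyamine control and 100% = vehicle cell control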); conditions: 60 h, at 10 µM, active compounds read low
# [6] = inhibitors of the yeast RAM network, pilot screen, dse1pr::URA3 reporter, 5-FOA selection (AID 869;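 active = inhibition over a set limit, the all-compound mean plus 3 SD, in both replicate runs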;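 note: 0% = DMSO wells with no growth and 100% = 10 µM 1-NA-PP1 with full growth; RAM network block rescues cells from 5-FOA so hits raise OD615 growth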); conditions: S. cerevisiae dse1pr::URA3 5-FOA growth, OD615, 2 d; at 10 µM; active compounds read high; strain carries analog-sensitive mutant Cbk1 kinase
# [7] = RAM signaling pathway blockade in yeast – S. cerevisiae, Pdr1DBD-CYC8 efflux-inhibited sensitized strain, primary screen (AID 1298;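 active = RAM network inhibition above 8.4% in each of two replicates, 3 SD over the compound average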;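 note: 0% = DMSO untreated cells without growth and 100% = 10 µM 1-NA-PP1 full growth; higher means more yeast growth rescued from 5-FOA killing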); conditions: S. cerevisiae cbk1-as DSE1-URA3 strain, 5-FOA growth OD615, 2 d; at 50 µM; active compounds read high
Compound,growth inhibition [1],growth inhibition [2],viability increase [3],viability [4],viability [5],inhibition [6],RAM network inhibition [7]
CN1CCN(c2nc3c(c(=O)n(C)c(=O)n3C)n2CCSc2nc3ccccc3s2)CC1,-5.4% (inactive),-16.2% (inactive),-3.94% (inactive),100% (inactive),96.1% (inactive),1.37% (inactive),3.29% (inactive)
O=C(c1cccc(C(=O)N2CCN(c3ccccc3F)CC2)c1)N1CCN(c2ccccc2F)CC1,-6.5% (inactive),-6.43% (inactive),-2.61% (inactive),56.8% (inactive),54.9% (inactive),3.28% (inactive),4.24% (inactive)
Cc1nnc2ccc(N3CCN(C(=O)c4ccccc4)CC3)nn12,-4.49% (inactive),5.48% (inactive),0.13% (inactive),98.9% (inactive),95.2% (inactive),1.42% (inactive),2.92% (inactive)
O=C(CCS(=O)(=O)c1cccc2nsnc12)N1CCN(C(=O)c2ccco2)CC1,-2.63% (inactive),-12.5% (inactive),-4.22% (inactive),103% (inactive),102% (inactive),0.36% (inactive),1.07% (inactive)
CCOC(=O)Cc1csc(SCn2nnc3ccccc3c2=O)n1,-8.4% (inactive),-9.13% (inactive),0.7% (inactive),94.8% (inactive),94.8% (inactive),2.31% (inactive),1.31% (inactive)
Cc1cc(C)cc(-c2nc(-c3ccncc3)no2)c1,0.275% (inactive),15.9% (inactive),3.69% (inactive),91.1% (inactive),92% (inactive),1.11% (inactive),5.99% (inactive)
COc1ccc(C(=O)N2CCN(c3c(C)cccc3C)CC2)cc1OC,-19.6% (inactive),-4.21% (inactive),0.4% (inactive),80.8% (inactive),72% (inactive),0.89% (inactive),1.36% (inactive)
CCOC(=O)C1CCCN(C(=O)C2CCCN(S(=O)(=O)c3ccc4c(c3)oc(=O)n4C)C2)C1 (stereo unspecified),-4.01% (inactive),-0.98% (inactive),0.99% (inactive),92.2% (inactive),94.5% (inactive),0.445% (inactive),-0.53% (inactive)
O=C(O)c1ccc(CSc2nnc(-c3ccco3)o2)cc1,7.71% (inactive),9.04% (inactive),0.19% (inactive),108% (inactive),96.6% (inactive),0.595% (inactive),3.22% (inactive)
COc1cc2c(cc1OC)C1=C(C#N)CC/C(=N\S(=O)(=O)c3ccccc3)N1CC2,-11.1% (inactive),-3.91% (inactive),-4.28% (inactive),97.8% (inactive),87.8% (inactive),1.25% (inactive),2.61% (inactive)
CC1(C)Nc2ccccc2N(CC(=O)N2CCCCC2)C1=O,0.325% (inactive),-1.38% (inactive),-0.05% (inactive),107% (inactive),103% (inactive),-0.16% (inactive),0.97% (inactive)
CCC(c1ccccc1)c1nc(-c2ccccn2)no1 (stereo unspecified),-3.45% (inactive),-5.84% (inactive),1.44% (inactive),91.8% (inactive),97.8% (inactive),0.495% (inactive),3.77% (inactive)
O=C(NCc1ccco1)C1CCN(c2nnc(-n3cccc3)s2)CC1,3.71% (inactive),-3.18% (inactive),-3.76% (inactive),97.2% (inactive),95.8% (inactive),0.985% (inactive),5.26% (inactive)
COc1ccc(S(=O)(=O)NCCSc2ccc(C)cc2)cc1OC,1.08% (inactive),1.66% (inactive),-2.26% (inactive),85.8% (inactive),86.1% (inactive),1.18% (inactive),2.65% (inactive)
CC1CCCN(Cc2nc3c(c(=O)n(C)c(=O)n3C)n2Cc2cccc3ccccc23)C1 (stereo unspecified),-4.69% (inactive),-2.08% (inactive),-3.36% (inactive),73.2% (inactive),80% (inactive),1.08% (inactive),0.76% (inactive)
Cc1cc(C)n2nc(Nc3ccccc3)cc2n1,-3.93% (inactive),-10.7% (inactive),-4.34% (inactive),90.1% (inactive),89.7% (inactive),1.97% (inactive),4.89% (inactive)
Cc1cc(C)nc(NS(=O)(=O)c2ccc(NC(=O)C3CC(=O)N(c4ccccc4)C3)cc2)n1 (stereo unspecified),-4.82% (inactive),7.38% (inactive),1.33% (inactive),104% (inactive),100% (inactive),1.81% (inactive),3.68% (inactive)
COc1ccc(C2N3CC4(C)CN2CC(C)(C3)C4)cc1OC (stereo unspecified),-3.73% (inactive),-17.4% (inactive),-0.73% (inactive),105% (inactive),101% (inactive),1.08% (inactive),0.83% (inactive)
CCc1ccccc1S(=O)(=O)Cc1ccc(C(=O)NCc2ccc3c(c2)OCO3)o1,-12% (inactive),-13.8% (inactive),-2.5% (inactive),95.7% (inactive),91.1% (inactive),1.87% (inactive),7.83% (inactive)
CC(=O)N1c2ccccc2C(=O)C1N1CCCCC1 (stereo unspecified),-3.63% (inactive),-9.52% (inactive),-3.42% (inactive),93.1% (inactive),84.4% (inactive),0.985% (inactive),-1.19% (inactive)
Cc1nnc(NC(=O)CCCCCN2C(=O)C3C4C=CC(C4)C3C2=O)s1 (stereo unspecified),-10.6% (inactive),-1.29% (inactive),1.66% (inactive),96.7% (inactive),102% (inactive),-0.595% (inactive),3.05% (inactive)
COc1cccc(NC(=O)Nc2nnc(N3CCCCC3C)s2)c1 (stereo unspecified),-2.52% (inactive),-11.5% (inactive),-4.53% (inactive),88.8% (inactive),97.8% (inactive),1.83% (inactive),4.22% (inactive)
CCn1c(=O)c2cc(C(=O)N3CCCC3)sc2c2ccccc21,-4.95% (inactive),13% (inactive),-1.55% (inactive),111% (inactive),96.8% (inactive),1.59% (inactive),2.1% (inactive)
CC1=C(C(N)=O)C(c2ccccc2)n2nc(-c3cccc(C)c3)nc2N1 (stereo unspecified),3.1% (inactive),2.56% (inactive),-2.74% (inactive),98.9% (inactive),97.1% (inactive),0.79% (inactive),3.91% (inactive)

Compound,growth inhibition [1],growth inhibition [2],viability increase [3],viability [4],viability [5],inhibition [6],RAM network inhibition [7]
CCOc1ccccc1C1C(C(N)=O)=C(C)Nc2nc(CCCO)nn21 (stereo unspecified),-13.8% (inactive),2.83% (inactive),-1.39% (inactive),100% (inactive),102% (inactive),2.46% (inactive),-1.1% (inactive)
Cc1cnn(C(=O)c2ccccc2Br)c1,3.79% (inactive),-3.8% (inactive),-1.43% (inactive),109% (inactive),103% (inactive),-0.355% (inactive),1.6% (inactive)
Cc1ccc(CNC(=O)CN(C)S(=O)(=O)c2cccc3cccnc23)cc1,-2.75% (inactive),6.15% (inactive),-1.21% (inactive),99.4% (inactive),92.9% (inactive),2.25% (inactive),-1.33% (inactive)
COc1ccc(-n2c(Cc3cccn3C)nnc2SCC(=O)NC2CCCC2)cc1,-6.13% (inactive),5.99% (inactive),0.53% (inactive),94.1% (inactive),92.4% (inactive),0.835% (inactive),3.89% (inactive)
CCc1n[nH]c2c1/C(=N\O)CC(C)(C)C2,-4.62% (inactive),-1.83% (inactive),-2.26% (inactive),99.4% (inactive),108% (inactive),1.68% (inactive),1.03% (inactive)
N#CC1=C(SCC(=O)Nc2ccccc2)NC(=O)CC1c1ccc(O)cc1 (stereo unspecified),-15.2% (inactive),-10.5% (inactive),-2.43% (inactive),91.4% (inactive),86.5% (inactive),1.42% (inactive),-0.69% (inactive)
Cc1ccc(C2CC(c3cccc(C)c3)n3nc(N)nc3N2)cc1 (stereo unspecified),-0.275% (inactive),16.7% (inactive),-3.52% (inactive),89.6% (inactive),81% (inactive),1.81% (inactive),1.43% (inactive)
O=C(O)CC12CSc3[nH]c(=O)sc3C1c1ccccc1OC2=O (stereo unspecified),3.48% (inactive),-0.005% (inactive),-2.73% (inactive),101% (inactive),95% (inactive),1.14% (inactive),-0.11% (inactive)
CC(=O)NCCc1nc2ccccc2n1Cc1ccccc1,1.21% (inactive),-2.44% (inactive),-2% (inactive),106% (inactive),98.8% (inactive),1.33% (inactive),3.58% (inactive)
COc1cccc(C2C(C(=O)c3ccco3)=C(O)C(=O)N2CCCN2CCOCC2)c1OC (stereo unspecified),-8.82% (inactive),-0.75% (inactive),-3.37% (inactive),102% (inactive),93.5% (inactive),1.02% (inactive),6.98% (inactive)
Cc1ccccc1CSc1nnc(-c2ccco2)n1Cc1ccco1,5.54% (inactive),10.2% (inactive),-4.14% (inactive),82.6% (inactive),82.4% (inactive),0.145% (inactive),0.99% (inactive)
C=CCn1cc(C(=O)NCCCOC)c(=O)c2cc(S(=O)(=O)N3CCC(C)CC3)ccc21,-10.6% (inactive),-19.6% (inactive),-3.54% (inactive),96.7% (inactive),87% (inactive),1.56% (inactive),-0.52% (inactive)
Cn1c(CCNC(=O)C(C)(C)C)nc2ccccc21,-4.42% (inactive),-7.26% (inactive),0.98% (inactive),95.3% (inactive),98.5% (inactive),2.58% (inactive),4.43% (inactive)
CCOC(=O)c1cnc2c(C#N)c(C)nn2c1-c1ccccc1,-5.3% (inactive),0.945% (inactive),-0.99% (inactive),94% (inactive),92.7% (inactive),1.69% (inactive),3.66% (inactive)
CCCCC(CC)CNC(=O)CCS(=O)(=O)c1cccc2nonc12 (stereo unspecified),1.79% (inactive),-0.105% (inactive),-0.88% (inactive),92.2% (inactive),91.4% (inactive),2.17% (inactive),3.63% (inactive)
CN(Cc1ccco1)C(=O)C(Cc1ccccc1)NS(=O)(=O)c1ccc2c(c1)CCC(=O)N2 (stereo unspecified),-11.9% (inactive),-12.3% (inactive),-4.4% (inactive),94.9% (inactive),84.4% (inactive),2.2% (inactive),3.45% (inactive)
O=C(O)CCNc1cc2ccccc2cc1C(=O)O,-15.4% (inactive),-3.88% (inactive),-1.49% (inactive),97.3% (inactive),96.5% (inactive),1.59% (inactive),-0.37% (inactive)
O=C(NCCCN1CCN(c2ccccc2F)CC1)C1CCCN(S(=O)(=O)c2cnc[nH]2)C1 (stereo unspecified),4.25% (inactive),2.15% (inactive),1.39% (inactive),95.1% (inactive),102% (inactive),-0.46% (inactive),0.21% (inactive)
O=C1CCCc2c1[nH]c1c(Br)cccc21,5.96% (inactive),-1.3% (inactive),0.96% (inactive),108% (inactive),105% (inactive),0.425% (inactive),3.4% (inactive)
CC(=O)c1cc(CN2C(=O)CCC2=O)cs1,-5.33% (inactive),-9.9% (inactive),-0.46% (inactive),94.1% (inactive),95.6% (inactive),1.64% (inactive),1.46% (inactive)
O=C(Cn1nc(Cc2cccnc2)c2ccccc2c1=O)NCC1COc2ccccc2O1 (stereo unspecified),3.08% (inactive),-0.92% (inactive),-1.71% (inactive),90.5% (inactive),95.3% (inactive),1.99% (inactive),0.96% (inactive)
O=C(Cn1ncc2c(=O)oc3ccccc3c21)N1CCCN(Cc2ccccc2F)C1,-3.74% (inactive),2.98% (inactive),-3.74% (inactive),101% (inactive),94.1% (inactive),1.55% (inactive),1.79% (inactive)
O=C1N(O)C2(C=CCCC2)/C(=N\O)C12CCCCC2 (stereo unspecified),-11.1% (inactive),-1.67% (inactive),-2.64% (inactive),90.1% (inactive),100% (inactive),-0.15% (inactive),1.27% (inactive)
Cn1c(=O)c(C(=O)Nc2ncccn2)c(O)c2ccccc21,39.2% (active),63.5% (active),-3.95% (inactive),87.1% (inactive),89.5% (inactive),0.475% (inactive),-1.44% (inactive)
